Experimental data reported in article PMC3013634 (FEMS microbiology letters, 2009).

Target: T1, sPBP 6 (Escherichia coli, UniProt P08506)
T1 sequence (P08506 28-388 limits assumed): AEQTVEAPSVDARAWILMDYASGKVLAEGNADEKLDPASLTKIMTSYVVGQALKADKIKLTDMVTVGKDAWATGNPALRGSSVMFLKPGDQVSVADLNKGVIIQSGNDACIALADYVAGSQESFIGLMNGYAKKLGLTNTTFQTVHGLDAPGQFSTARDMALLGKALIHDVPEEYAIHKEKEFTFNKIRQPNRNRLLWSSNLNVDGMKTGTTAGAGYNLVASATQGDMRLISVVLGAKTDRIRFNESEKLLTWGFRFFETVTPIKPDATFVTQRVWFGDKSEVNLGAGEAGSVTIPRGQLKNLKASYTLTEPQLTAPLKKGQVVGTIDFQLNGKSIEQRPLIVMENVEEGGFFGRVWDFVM
Experiment: acylation rate, fluorescent labelling, SDS-PAGE densitometry
Type: binding
Details: covalent; labelled compound; active-site serine acylation; 25-100 μM, 30-120 s
In short: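 Enzyme (250 μg) was incubated with BOCILLIN FL at 25, 50 or 100 μM for 30–120 s, then run on 12% SDS-PAGE and fluorescence-scanned (488/526 nm). Pseudo-first-order ka came from bound density relative to saturation, and k2/K from the slope of ka versus concentration.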

## Cc1cc(C)n2c1C=C1C=CC(CCC(=O)Nc3ccc(OCC(=O)N[C@@H]4C(=O)N5[C@@H]4SC(C)(C)[C@@H]5C(=O)[O-])cc3)=[N+]1[B-]2(F)F.[Na+] [BOCILLIN FL]
  k2/K / M^-1 s^-1: 1900 ± 65.5 M⁻¹ s⁻¹
